From ChEMBL document CHEMBL1121388, “Analgesic narcotic antagonists. 2. 8-Alkymorphinan-6-ones” (J Med Chem, 1980) come the findings set out here.

Experiment [1] concerns Mus musculus. Put plainly: The Effective dose was measured by using mouse writhing assay 5 min after the compound administered subcutaneously. The format is functional. The conditions noted are these: sc.
Experiment [2] deals with Rattus norvegicus. Put plainly: The effective dose was measured by using rat tail flick assay after the compound administered intraperitoneally. The class given is functional. The conditions noted are these: ip.
For experiment [3], the species on record is Rattus norvegicus. Put plainly: Ratio of agonist to that of antagonist activity. The format is functional.
Experiment [4] deals with Mus musculus. Put plainly: The effective dose was measured by using mouse writhing assay after the compound administered subcutaneously. To be noted: sc. The format is functional. The method in brief:
(§1)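 Analgesia in the mouse writhing test induced by acetic acid, with compound given subcutaneously. Salts were dissolved in distilled H₂O; free bases were dissolved by dropwise 1 N HCl and then diluted.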

In experiment [5] the test system is Rattus norvegicus. Put plainly: The Effective dose was measured by using rat tail flick assay after the compound administered intraperitoneally at a dose of 25 umol/kg; IA means inactive at the given dose. The format is functional, organism-based.
In experiment [6] the test system is Mus musculus. Put plainly: The Effective dose was measured by using mouse writhing assay after the compound administered subcutaneously at a dose of 25 umol/kg; IA means inactive at the given dose. The format is functional, organism-based. The method in brief: as §1
Experiment [7] has as its system Mus musculus. Put plainly: The Effective dose was measured by using mouse writhing assay after the compound administered subcutaneously; IA means inactive. The class given is functional, organism-based. The method in brief: as §1
The test system of experiment [8] is Rattus norvegicus. Put plainly: Effective dose was measured by using rat tail flick assay after subcutaneous administration. The class given is functional. To be noted: sc. The essentials: (§2)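 Agonist activity in the rat heat-stimulus tail-flick test. Drug was given subcutaneously and rats were tested 20 min after dosing. Salts were dissolved in distilled H₂O; free bases were dissolved with dropwise 1 N HCl and then diluted. ED₅₀ or inactivity/lethality recorded at the dose indicated.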

Experiment [9] has as its system Mus musculus. Put plainly: The Effective dose was measured by using mouse writhing assay after the compound administered subcutaneously at a dose of 22 umol/kg; IA means inactive at the given dose. The class given is functional, organism-based. The method in brief:
as §1

Experiment [10] concerns Mus musculus. Put plainly: The Effective dose was measured by using mouse writhing assay after the compound administered subcutaneously at a dose of 24 umol/kg; IA means inactive at the given dose. The class given is functional, organism-based. The essentials: as §1
Experiment [11] relates to Mus musculus. Put plainly: The Effective dose was measured by using mouse writhing assay after the compound administered subcutaneously at a dose 27umol/kg; IA means inactive at the given dose. The class given is functional, organism-based. The essentials:
as §1

The test system of experiment [12] is Rattus norvegicus. Put plainly: The Effective dose was measured by using rat tail flick assay after the compound administered subcutaneously at a dose 27umol/kg; IA means inactive at the given dose. The class given is functional, organism-based. The method in brief: as §2

Active and inactive are the calls of the source. The calls are words filed in the database; no cut-off is given here.

Consider `CC[C@H]1CC(=O)CC23CCN(CC4CCC4)C(Cc4ccc(O)cc42)[C@H]13.Cl` (stereo partly specified), for which the figures for the ED50 in the experiment on Mus musculus [1] and in the experiment on Rattus norvegicus [2] were 0.54 µmol/kg and 0.82 µmol/kg, respectively. The Ratio in the experiment filed under Rattus norvegicus [3] was found to be 0.65.

As for `C[C@H]1CC(=O)CC23CCN(CC4CCC4)C(Cc4ccc(O)cc42)[C@H]13.Cl` (stereo partly specified), the figures for the ED50 in the experiment on Mus musculus [4] and with Rattus norvegicus [2] were 0.29 µmol/kg and 2.79 µmol/kg, respectively. In the experiment listed under Rattus norvegicus [3], the Ratio is reported as 0.1.

Take `C=CCN1CC[C@]23c4c5ccc(O)c4O[C@H]2[C@@H](O)C=C[C@H]3[C@H]1C5` [NALORPHINE]: the Ratio in the experiment listed under Rattus norvegicus [3] was 1.42.

Compound `COc1ccc2c(c1)C13CCN(CC4CCC4)C(C2)[C@@H]1CCC(=O)C3` (stereo partly specified) showed an ED50 in the experiment with Mus musculus [4] of 0.58 µmol/kg. The ED50 result in the experiment on Rattus norvegicus [5] is “inactive”.

Regarding `C[C@@H]1CC(=O)CC23CCN(CC4CC4)C(Cc4ccc(O)cc42)[C@@H]13` (stereo partly specified), in the experiment on Mus musculus [6], the ED50 entry is “inactive”. In the experiment with Rattus norvegicus [2], this compound displayed an ED50 of 0.89 µmol/kg.

Consider `C=CCN1CC[C@]23c4c5ccc(O)c4O[C@H]2C(=O)CC[C@@]3(O)[C@H]1C5` [NALOXONE], for which, in the experiment on Mus musculus [7], the ED50 entry was “inactive”.

For the compound `CCC[C@H]1CC(=O)CC23CCN(CC4CC4)C(Cc4ccc(O)cc42)[C@H]13` (stereo partly specified), the ED50 result in the experiment on Mus musculus [6] was “inactive”. In addition, it took a dose of 24.3 µmol/kg to reach the 50% effect level with Rattus norvegicus [2] (ED50).

With `CC[C@@H]1CC(=O)CC23CCN(CC4CC4)C(Cc4ccc(O)cc42)[C@@H]13` (stereo partly specified), the ED50 entry in the experiment on Mus musculus [6] was “inactive”. Also, the 50% effect level with Rattus norvegicus [2] (ED50) was put at a dose of 0.88 µmol/kg.

Consider `COc1ccc2c3c1O[C@H]1C(=O)CC[C@H]4[C@@H](C2)N(C)CC[C@]314` [HYDROCODONE], for which the 50% effect level in the experiment with Rattus norvegicus [8] (ED50) was put at a dose of 5.2 µmol/kg.

For `C[C@H]1CC(=O)C[C@]23CCN(CC4CC4)[C@H](Cc4ccc(O)cc42)[C@H]13`, the figures for the ED50 in the experiment on Mus musculus [4] and with Rattus norvegicus [2] were 10.2 µmol/kg and 1.8 µmol/kg, respectively. Further, the Ratio in the experiment filed under Rattus norvegicus [3] came to 5.7.

With `C[C@@H]1CC(=O)CC23CCN(C)C(Cc4ccc(O)cc42)[C@@H]13` (stereo partly specified), the ED50 in the experiment with Mus musculus [4] stood at 1.18 µmol/kg; in the experiment with Rattus norvegicus [8] it was 0.93 µmol/kg.

For the compound `CCC[C@@H]1CC(=O)CC23CCN(CC4CC4)C(Cc4ccc(OC)cc42)[C@@H]13` (stereo partly specified), the ED50 entry in the experiment on Mus musculus [9] was “inactive”. This compound also returned an ED50 in the experiment with Rattus norvegicus [2] of 6.4 µmol/kg.

On to `CC[C@@H]1CC(=O)CC23CCN(C)C(Cc4ccc(OC)cc42)[C@@H]13` (stereo partly specified), for which the ED50 with Mus musculus [4] was 37 µmol/kg; with Rattus norvegicus [8], over 28 µmol/kg.

For `CCC[C@@H]1CC(=O)CC23CCN(CC4CC4)C(Cc4ccc(O)cc42)[C@@H]13` (stereo partly specified), the ED50 result in the experiment on Mus musculus [10] was “inactive”. For the same compound, the 50% effective dose (ED50) in the experiment on Rattus norvegicus [2] turned out to be 3.34 µmol/kg.

With `CC(C)=CCN1CC[C@]2(C)c3cc(O)ccc3C[C@H]1[C@H]2C` [(+)-PENTAZOCINE], the Ratio in the experiment listed under Rattus norvegicus [3] came out at 0.36.

Consider `C[C@@H]1CC(=O)CC23CCN(CC4CCC4)C(Cc4ccc(O)cc42)[C@@H]13` (stereo partly specified), for which the median effective dose (ED50) worked out at 5.98 µmol/kg in the experiment with Mus musculus [4] and 12.8 µmol/kg in the experiment on Rattus norvegicus [2].

For the compound `CCC[C@H]1CC(=O)CC23CCN(C)C(Cc4ccc(OC)cc42)[C@H]13` (stereo partly specified), the ED50 is 15.4 µmol/kg with Mus musculus [4] and over 28 µmol/kg in the experiment with Rattus norvegicus [8].

With `C=CCN1CCC23CC(=O)CC(C)[C@H]2C1Cc1ccc(O)cc13` (stereo partly specified), the ED50 in the experiment with Mus musculus [4] was over 25 µmol/kg; in the experiment on Rattus norvegicus [2], 0.65 µmol/kg.

Regarding `COc1ccc2c(c1)C13CCN(CC4CC4)C(C2)[C@H]1CCC(=O)C3` (stereo partly specified), the ED50 was over 25 µmol/kg with Mus musculus [4] and 3.6 µmol/kg in the experiment with Rattus norvegicus [2].

On to `COc1ccc2c3c1O[C@H]1[C@@H](O)C=C[C@H]4[C@@H](C2)N(C)CC[C@@]341` [CODEINE], for which the values for the ED50 in the experiment on Mus musculus [4] and in the experiment on Rattus norvegicus [8] were 10.3 µmol/kg and 75 µmol/kg, respectively.

`CCC[C@H]1CC(=O)CC23CCN(C)C(Cc4ccc(O)cc42)[C@H]13` (stereo partly specified): the ED50 result with Mus musculus [11] and in the experiment on Rattus norvegicus [12] was “inactive” each time.

In the case of `CN1CCC23CC(=O)CC[C@H]2C1Cc1ccc(O)cc13` (stereo partly specified), the results for the ED50 in the experiment on Mus musculus [4] and in the experiment with Rattus norvegicus [8] were 0.52 µmol/kg and 70 µmol/kg, respectively.

Consider `C[C@H]1[C@H]2Cc3ccc(O)cc3[C@]1(C)CCN2CC1CC1` [CYCLAZOCINE], for which the results for the ED50 in the experiment with Mus musculus [4] and with Rattus norvegicus [2] were 0.41 µmol/kg and 0.81 µmol/kg, respectively. Moreover, the Ratio in the experiment listed under Rattus norvegicus [3] amounted to 0.5.

`CCC[C@@H]1CC(=O)CC23CCN(CC4CCC4)C(Cc4ccc(O)cc42)[C@@H]13` (stereo partly specified): the ED50 with Mus musculus [4] is over 24 µmol/kg; in the experiment with Rattus norvegicus [2], 4.5 µmol/kg.

In the case of `COc1ccc2c(c1)[C@]13CCN(CC4CC4)[C@H](C2)[C@@H]1[C@@H](C)CC(=O)C3`, the 50% effective dose (ED50) turned out to be 0.71 µmol/kg in the experiment on Mus musculus [4] and 4.27 µmol/kg with Rattus norvegicus [2]. For the same compound, the Ratio in the experiment filed under Rattus norvegicus [3] worked out at 0.17.
